High-throughput results: PubChem BioAssay, several laboratories
PMI activator = increases human mannose-6-phosphate isomerase activity; P34949; purified human PMI, coupled resazurin fluorescence, 20 min; stronger effect = higher value; 1 = vehicle control, 0 substrate-free wells; activation factor at 20 µM; hit rate 0.005% among 190,000; AID 1214;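 active means activation factor of 2 or more at 20 µM, relative to plate controls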
Target sequence (P34949 whole entry, looked up): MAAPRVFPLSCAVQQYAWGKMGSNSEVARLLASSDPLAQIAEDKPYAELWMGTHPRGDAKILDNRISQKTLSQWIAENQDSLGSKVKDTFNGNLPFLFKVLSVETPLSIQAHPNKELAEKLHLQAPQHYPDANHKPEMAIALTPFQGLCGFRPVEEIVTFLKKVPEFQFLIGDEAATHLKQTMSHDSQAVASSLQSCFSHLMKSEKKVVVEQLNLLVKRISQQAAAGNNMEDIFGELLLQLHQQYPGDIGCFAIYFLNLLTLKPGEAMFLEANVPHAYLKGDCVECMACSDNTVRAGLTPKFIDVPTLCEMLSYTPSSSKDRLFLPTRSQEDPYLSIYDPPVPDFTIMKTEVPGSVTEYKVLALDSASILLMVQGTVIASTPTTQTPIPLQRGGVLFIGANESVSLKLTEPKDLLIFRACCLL
WT yeast gro inh = growth inhibition of WT yeast, mitochondrial fusion screen; mitochondrial fusion phenotypic screen, WT strain; inhibition, % at 10 µM; hit rate 2.1% among 190,000; AID 1362; in the data active means inhibition above about 58%; tested in S. cerevisiae
Rad51 HR inh = blocks human Rad51 in homologous recombination; hRad51 DNA strand exchange, fluorescence dequenching; inhibition, % at 10 µM; hit rate 0.085% among 200,000;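 active means inhibition above 40% at the single screening dose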;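 further: 0% = DMSO control wells and 100% = blanks with heterologous ssDNA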
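Assay system: Human Rad51 nucleoprotein filaments preassembled on unlabelled ssDNA | Reagent: Donor/quencher-labelled 47-bp dsDNA substrate | Doses: One concentration, 10 µM final | Times: 37 °C 15-min filament assembly, 30-min compound preincubation, 15-min exchange | Technique: Fluorescein emission 520 nm, excitation 485 nm | Benchmarks: Plate control and blank wells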
Lmaj promast = inhibitors of Leishmania major promastigote growth | Leishmania major promastigotes, resazurin fluorescence viability | inhibition, % at 10 µM | hit rate 9% among 200,000 | AID 1063; in the data active means inhibition above about 50%;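 further: promastigotes grown with compound for 44 hours at 28 °C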
Calpain2 inh = inhibitors of pig calpain II; purified calpain II, fluorogenic peptide substrate, 30 min; inhibition, % at 16 µM; hit rate 0.37% among 220,000; AID 1236;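 active means inhibition above about 50%, limit read from the data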
PMI act satM6P = PMI (human) activation, high substrate; coupled PMI enzyme assay, resazurin fluorescence, 20 min; stronger effect = higher value; 1 = untreated enzyme, 0 = substrate-free blank; activation factor at 20 µM; hit rate 0.34% among 190,000;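 active means activation factor of 2 or more at 20 µM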
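Test system: human PMI in coupled enzyme assay; Input: PMI at 15 ng/mL final; Medium: HEPES buffer, pH 7.4; Schedule: 20 min incubation at room temperature; Technique: resorufin fluorescence at Ex 544/Em 590 nm; Compound: 20 µM single dose; Probe or stimulus: Near-saturating mannose-6-phosphate, 1.0 mM.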
Numbers without * were called inactive; . = no result shown. Most compounds without a hit are left out; they make up all but 9.8% or so of the library.

SMILES | PMI activator | WT yeast gro inh | Rad51 HR inh | Lmaj promast | Calpain2 inh | PMI act satM6P
O=C(COC(=O)/C=C/c1ccccc1)NCc1ccccc1Cl | 1 | 12.8 | -2.1 | -6.7 | -9.3 | 1
COc1ccccc1CN1CCSCC1 | 1 | -7.5 | -4.5 | 62.8* | -33.6 | 1
O=C(C1CCCN(S(=O)(=O)c2cccc3nsnc23)C1)N1CCc2ccccc21 (stereo not drawn) | 0.9 | 6.8 | . | 4.7 | -8.9 | 0.9
CC(C)(C)C(=O)Nc1cccc2[nH]ncc12 | 1 | -9.6 | 13.8 | -0.8 | -22.0 | 0.9
CCc1ccc(OCC(=O)NNC(=O)Cc2cccs2)cc1 | 1 | -1.6 | -1.4 | -8.4 | -55.8 | 1
O=[N+]([O-])/C(C(Cl)=C(Cl)Cl)=C(/Sc1ccccc1)N1CCCCC1 | . | . | 26.4 | . | 2.9 | .
Fc1ccc(N/N=C/c2cccnc2)c(F)c1 | 1.6 | 13.8 | 1.1 | 22.1 | 12.9 | 1.9
O=c1c2ccccc2nc(SCc2nnc(-c3ccccc3)o2)n1-c1ccc(F)cc1F | 0.9 | 14.7 | 3.5 | 77.6* | -19.7 | 0.9
Cc1cccc(N2CCN(Cc3nc(-c4ccccc4Cl)oc3C)CC2)n1 | 0.9 | 31.3 | . | 12.2 | 24.7 | 0.9
COc1ccccc1CN1CCN(C(=O)c2ccncc2)CC1 | 1 | -2.6 | . | -3.3 | 12.0 | 1
CC(=O)Nc1ccc(NC(=O)C(C)OC(=O)CNS(=O)(=O)c2cccc(Cl)c2)cc1 (stereo not drawn) | 0.9 | -6.6 | 13.8 | 82.3* | -8.5 | 0.9
CCCN(CCC)C(=O)CC(c1ccccc1)c1cc(Br)ccc1O (stereo not drawn) | 0.8 | 76.0* | 4.8 | 29.9 | 73.6* | 0.8
COCCCNC(=S)N(Cc1cccnc1)Cc1ccc(OC)c(OC)c1 | 1 | -27.4 | 10.3 | 88.8* | 3.9 | 1
O=C(/C=C/c1ccccc1)c1cc(Br)ccc(=O)c1O | 1.4 | 3.7 | 1.2 | 77.4* | -16.4 | 1.8
Cn1/c(=N/NC(=O)c2ccccc2Br)sc2ccccc21 | 1 | -7.5 | 1.1 | 2.1 | -10.5 | 0.9
COc1cc(/C=C(\C#N)c2nc3ccc(C)cc3[nH]2)c([N+](=O)[O-])cc1OC | 0.8 | 3.7 | -9.9 | 98.2* | 12.2 | 0.5
CCNc1nc(NCC)nc(SCCOc2ccc(C)cc2)n1 | 0.9 | 87.7* | . | 22.0 | 15.8 | 0.9
O=C(c1ccccc1F)N1CCN(CC2CC3C=CC2C3)CC1 (stereo not drawn) | 0.9 | 38.0 | 3.7 | 58.5* | 10.2 | 1
Cc1ccc(SCCNC(=O)c2ccc(C)c(S(=O)(=O)Nc3ccccc3C)c2)cc1 | 0.9 | -9.1 | 7.3 | 99.2* | 13.3 | 0.9
CC1(C)CC(=O)C=C(C(=O)N2CCCC(C(=O)c3cccc(Cl)c3)C2)O1 (stereo not drawn) | 1 | 15.9 | -4.6 | 10.7 | 24.5 | 1
Nc1cc(-c2ccc(Br)cc2)nn1Cc1ccccc1 | 0.8 | -7.0 | 1.1 | 78.2* | -9.5 | 0.9
CCn1c(NC(=S)Nc2ccccc2)nc2ccccc21 | 0.9 | 17.1 | 3.9 | 84.3* | -10.3 | 1
COC(=O)[C@H](CC(C)C)NC(=O)NCc1ccc(Cl)cc1 | . | . | 21.7 | . | -7.8 | .
COc1cccc(NC(=O)CC2COc3ccccc3O2)c1 (stereo not drawn) | 1 | -8.8 | -1.6 | 56.5* | -1.3 | 1.1
Cc1ccc(CNc2nc(-c3cccs3)nc3ccccc23)cc1 | 0.9 | 75.7* | 5.2 | 76.5* | 20.3 | 0.9
COC(=O)CCS(=O)(=O)c1nc(-c2ccccc2)cc(C(F)(F)F)n1 | 1.1 | 19.2 | -4.8 | 3.3 | 4.9 | 1.2
Cc1ccccc1NC(=O)C(NC1CCCCC1)C(C)C (stereo not drawn) | 0.9 | -6.9 | 2.1 | 4.8 | 9.0 | 1
CN1CCN(C(=O)c2cn(-c3ccccc3)nc2-c2cccs2)CC1 | 1.1 | -13.8 | 0.7 | -4.6 | 2.9 | 0.9
O=C(Nn1c(-c2ccc(F)cc2)nc2ccccc2c1=O)C1CCCCC1 | 0.9 | 14.7 | 1.9 | 0.7 | -26.7 | 0.9
Cc1cc(C(F)(F)F)nc(-n2cc(-c3ccccc3)nn2)n1 | 1 | -3.1 | . | -1.2 | 5.1 | 1
